# Active and inactive are the calls of the source.
# What was measured:
# A-431 = assay: Antiproliferative activity against human A431 cells expressing wild type EGFR assessed as cell growth inhibition measured after 72 hrs by MTT assay; format: functional, cell-based; conditions: A-431, 72 h
# Outline: (§1)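 Cells were seeded at 3000–8000/well and allowed 24 h, then exposed to serial compound concentrations for 72 h. MTT (5 mg/mL stock in PBS) was added for 4 h, supernatant removed and DMSO added. IC50, defined as 50% growth inhibition, was derived by nonlinear regression (log inhibitor vs response).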
# HepG2 = assay: Antiproliferative activity against human HepG2 cells expressing VEGFR2 assessed as cell growth inhibition measured after 72 hrs by MTT assay; format: functional, cell-based; conditions: HepG2, 72 h; outline: as §1
# [1] = test system: von Hippel-Lindau disease tumor suppressor/Epidermal growth factor receptor (Homo sapiens), P00533+P40337 [L858R,T790M]; assay: Protac activity at VHL/EGFR L858R/T790M mutant in human H1975 cells assessed as induction of degradation of EGFR at 333 nM incubated for 48 hrs measured after compound wash-out for 48 hrs by Western blot analysis; format: cell-based; conditions: NCI-H1975
# Outline: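 H1975 cells (RPMI-1640, 10% heat-inactivated FBS) exposed to 333 nM for 48 h. Medium then replaced with compound-free medium, and lysates collected at the stated times. EGFR read by Western blot; n = 2.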
# [2] = test system: von Hippel-Lindau disease tumor suppressor/Epidermal growth factor receptor (Homo sapiens), P00533+P40337 [UNDEFINED MUTATION]; assay: Protac activity at VHL/EGFR del19 mutant in human HCC827 cells assessed as induction of EGFR degradation at 33 nM incubated for 24 hrs measured following drug wash-out for 48 hrs by Western blot analysis; format: cell-based
# Outline: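 HCC827 cells (RPMI-1640, 10% heat-inactivated FBS, 1% sodium pyruvate, 1% glutamine, 37 °C, 5% CO₂) treated at 33 nM for 24 h. Medium then replaced with compound-free medium, and protein harvested at the stated times. EGFR read by Western blot; n = 2.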
# HCC827 [3] = assay: Induction of apoptosis in human HCC827 cells assessed as apoptotic cells at 10 nM measured after 48 hrs by AnnexinV-FITC/propidium iodide staining based flow cytometry analysis relative to control; format: functional
# Outline: (§2)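 To measure apoptosis, cells were seeded at 0.5–1 × 10⁶ per well, grown 24 h, then treated for 48 h. Collected cells were stained with an Annexin V-FITC apoptosis detection kit following its instructions, and apoptosis rate was read by flow cytometry. n = 2.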
# NCI-H1975 [4] = assay: Induction of apoptosis in human NCI-H1975 cells at 333 to 1000 nM measured after 48 hrs by AnnexinV-FITC/propidium iodide staining based flow cytometry analysis; format: functional, cell-based; conditions: dose 333-1000 nM; outline: as §2
# HCC827 [5] = assay: Induction of cell cycle arrest in human HCC827 cells assessed as accumulation at G1 phase at 10 to 100 nM measured after 48 hrs by propidium iodide staining based flow cytometry analysis; format: functional; conditions: dose 10-100 nM
# Outline: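 Cell cycle: cells were seeded at 0.5–1 × 10⁶ per well for 24 h, then treated 48 h. They were collected and washed twice in PBS, stained with PI/RNase at 37 °C for 15 min, and analysed by flow cytometry. n = 2.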
# HCC827 [6] = assay: Inhibition of colony formation in human HCC827 cells at 1 nM incubated for 15 days by crystal violet staining based analysis; format: functional, cell-based; conditions: time 15.0 day
# Outline: (§3)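 Colony formation: 200 cells per well were seeded and incubated 24 h, then kept with compound for 15 days. After three PBS washes, cells were fixed in cold 75% ethanol and stained with 0.1% crystal violet in water for 1 h. Colonies were counted.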
# NCI-H1975 [7] = assay: Inhibition of colony formation in human NCI-H1975 cells at 100 nM incubated for 15 days by crystal violet staining based analysis; format: functional, cell-based; conditions: time 15.0 day; outline: as §3
# [8] = test system: von Hippel-Lindau disease tumor suppressor/Epidermal growth factor receptor (Homo sapiens), P00533+P40337 [UNDEFINED MUTATION]; assay: Protac activity at VHL/EGFR del19 mutant in human HCC827 cells assessed as induction of EGFR degradation at 33 nM measured after 24 hrs by Western blot analysis; format: cell-based
# Outline: (§4)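 HCC827 cells seeded at 0.5–1 × 10⁶ per well, grown 24 h, then treated at the stated concentrations for 24 h. EGFR^del19 level by Western blot with anti-EGFR antibody and β-actin loading control.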
# [9] = test system: von Hippel-Lindau disease tumor suppressor/Epidermal growth factor receptor (Homo sapiens), P00533+P40337 [UNDEFINED MUTATION]; assay: Protac activity at VHL/EGFR del19 mutant in human HCC827 cells assessed as induction of EGFR degradation at 333 nM measured after 24 hrs by Western blot analysis; format: cell-based; outline: as §4
# [10] = biological target: T1, von Hippel-Lindau disease tumor suppressor/Epidermal growth factor receptor (Homo sapiens, UniProt P00533+P40337); assay: Protac activity at VHL/EGFR del19 mutant in human HCC827 cells assessed as induction of EGFR degradation measured after 48 hrs by Western blot analysis; format: cell-based
# Outline: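 HCC827 cells seeded at 0.5–1 × 10⁶ per well, then treated at the stated concentrations for 48 h. EGFR by Western blot; n = 3. DC₅₀ (concentration giving 50% EGFR loss) by nonlinear regression, log(inhibitor) vs response.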
# [11] = biological target: T1, von Hippel-Lindau disease tumor suppressor/Epidermal growth factor receptor; assay: Protac activity at VHL/EGFR in human A431 cells assessed as induction of degradation of EGFR at 0.1 to 3.3 uM incubated for 48 hrs by Western blot analysis; format: cell-based; conditions: A-431, dose 0.1-3.3 µM
# [12] = test system: von Hippel-Lindau disease tumor suppressor/Epidermal growth factor receptor (Homo sapiens), P00533+P40337 [UNDEFINED MUTATION]; assay: Protac activity at VHL/EGFR del19 mutant in human HCC827 cells assessed as induction of EGFR degradation by measuring reduction in EGFR phosphorylation at 3 nM incubated for 48 hrs by Western blot analysis; format: cell-based
# Outline: (§5)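 HCC827 or H1975 cells treated at the stated concentrations for 48 h. Lysates probed by Western blot for EGFR, P-EGFR, Akt and P-Akt (each 1:1000); n = 2.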
# [13] = test system: von Hippel-Lindau disease tumor suppressor/Epidermal growth factor receptor (Homo sapiens), P00533+P40337 [L858R,T790M]; assay: Protac activity at VHL/EGFR L858R/T790M mutant in human H1975 cells assessed as induction of degradation of EGFR by measuring reduction in EGFR phosphorylation at 100 nM incubated for 48 hrs by Western blot analysis; format: cell-based; conditions: NCI-H1975; outline: as §5
# [14] = test system: von Hippel-Lindau disease tumor suppressor/Epidermal growth factor receptor (Homo sapiens), P00533+P40337 [L858R,T790M]; assay: Protac activity at VHL/EGFR L858R/T790M mutant in human H1975 cells assessed as induction of degradation of EGFR by measuring reduction in Akt phosphorylation at 100 nM incubated for 48 hrs by Western blot analysis; format: cell-based; conditions: NCI-H1975; outline: as §5
# NCI-H1975 [15] = assay: Effect on Akt protein expression in human H1975 cells at 0.1 to 1 uM incubated for 48 hrs by Western blot analysis; format: functional, cell-based; conditions: dose 0.1-1 µM
# [16] = test system: von Hippel-Lindau disease tumor suppressor/Epidermal growth factor receptor (Homo sapiens), P00533+P40337 [UNDEFINED MUTATION]; assay: Protac activity at VHL/EGFR del19 mutant in human HCC827 cells assessed as induction of EGFR degradation at 0.033 uM pretreated with autophagy inhibitor, chloroquine for 2 hrs followed by incubation with compound for 24 hrs by Western blot analysis; format: cell-based
# [17] = test system: von Hippel-Lindau disease tumor suppressor/Epidermal growth factor receptor (Homo sapiens), P00533+P40337 [L858R,T790M]; assay: Protac activity at VHL/EGFR L858R/T790M mutant in human H1975 cells assessed as induction of degradation of EGFR at 1 uM pretreated with autophagy inhibitor, chloroquine for 2 hrs followed by incubation with compound for 24 hrs by Western blot analysis; format: cell-based; conditions: NCI-H1975
# Outline: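 H1975 cells pretreated with chloroquine for 2 h, then exposed to compound for 24 h. EGFR level by Western blot; n = 3.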
compound,measurement,setting,value
Cc1ncsc1-c1ccc(CNC(=O)[C@@H]2C[C@@H](O)CN2C(=O)[C@@H](NC(=O)CCCCCCN2CCN(c3ccc(Nc4ncc5nc(Nc6ccccc6)n(C6CCCC6)c5n4)cc3)CC2)C(C)(C)C)cc1,IC50,A-431,245 nM
same,IC50,HepG2,> 5000 nM
same,Activity,[1],Active
same,Activity,[2],inactive
same,Activity,HCC827 [3],31.07%
same,Activity,NCI-H1975 [4],inactive
same,Activity,HCC827 [5],Active
same,inhibition,HCC827 [6],Active
same,inhibition,NCI-H1975 [7],Active
same,Activity,[8],Active
same,Activity,[9],inactive
same,DC50,[10],0.51 nM
same,Activity,[11],inactive
same,Activity,[12],Active
same,Activity,[13],Active
same,Activity,[14],Active
same,Activity,NCI-H1975 [15],inactive
same,Activity,[16],inactive
same,Activity,[17],inactive

# From ChEMBL document CHEMBL4706553, “Discovery of potent small molecule PROTACs targeting mutant EGFR” (Eur J Med Chem, 2020)
